From ChEMBL document CHEMBL1140764, “Chromen-based TNF-alpha converting enzyme (TACE) inhibitors: design, synthesis, and biological evaluation” (Bioorg Med Chem, 2008)

Legend:
RAW264.7 [1] = assay: Inhibition of NO production in mouse RAW264.7 cells at 10 uM after 24 hrs by ELISA; format: functional, cell-based; details: in the assay text read “by Griess assay” for “by ELISA”
Summary of the method: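 RAW264.7 cells cultured with inhibitors for 24 h. NO2- accumulation in medium taken as NO output: supernatant mixed 1:1 with Griess reagent (1% sulfanilamide, 0.1% naphthylethylenediamine dihydrochloride, 2% phosphoric acid), 10 min at room temperature, absorbance at 540 nm against a NaNO2 standard curve. Single concentration 10 μM. Means of three experiments.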

RAW264.7 [2] = assay: Inhibition of TNFalpha production in mouse RAW264.7 cells after 24 hrs by ELISA; format: functional, cell-based; details: RAW264.7, 24 h
Summary of the method: (§1)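 RAW264.7 cells cultured with inhibitors for 24 h. Secreted TNF-α in culture supernatant quantified by ELISA following the kit instructions. IC50 values are means of three experiments; line 3 is the single-concentration 10 μM result.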

[3] = target: Disintegrin and metalloproteinase domain-containing protein 17 (Homo sapiens, UniProt P78536); assay: Inhibition of human TACE
Chain of Disintegrin and metalloproteinase domain-containing protein 17 (P78536 whole entry, the tested form may be a part): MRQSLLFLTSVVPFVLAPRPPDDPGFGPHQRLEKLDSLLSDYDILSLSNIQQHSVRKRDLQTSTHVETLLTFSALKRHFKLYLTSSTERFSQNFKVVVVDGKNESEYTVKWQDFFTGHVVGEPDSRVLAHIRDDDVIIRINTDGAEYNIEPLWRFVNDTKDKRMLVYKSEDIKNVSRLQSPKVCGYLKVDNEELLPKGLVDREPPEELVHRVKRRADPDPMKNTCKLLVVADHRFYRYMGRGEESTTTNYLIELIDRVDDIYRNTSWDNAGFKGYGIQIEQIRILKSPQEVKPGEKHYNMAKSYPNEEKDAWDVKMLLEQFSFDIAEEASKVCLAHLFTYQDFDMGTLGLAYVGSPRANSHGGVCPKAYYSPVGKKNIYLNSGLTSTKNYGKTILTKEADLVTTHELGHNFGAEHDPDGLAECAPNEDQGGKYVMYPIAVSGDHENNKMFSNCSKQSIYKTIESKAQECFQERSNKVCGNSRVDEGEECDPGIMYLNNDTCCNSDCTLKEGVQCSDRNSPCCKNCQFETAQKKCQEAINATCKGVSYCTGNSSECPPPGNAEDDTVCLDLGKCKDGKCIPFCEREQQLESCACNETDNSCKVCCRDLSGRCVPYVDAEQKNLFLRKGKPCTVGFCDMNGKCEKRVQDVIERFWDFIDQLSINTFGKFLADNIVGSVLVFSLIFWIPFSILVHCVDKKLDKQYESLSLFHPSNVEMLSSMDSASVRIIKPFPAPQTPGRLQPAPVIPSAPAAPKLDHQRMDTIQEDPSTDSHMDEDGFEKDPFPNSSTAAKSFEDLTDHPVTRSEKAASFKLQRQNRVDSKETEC

[4] = target: Matrix metalloproteinase-9 (Homo sapiens, UniProt P14780); assay: Inhibition of human recombinant MMP9
Chain of Matrix metalloproteinase-9 (P14780 whole entry, the tested form may be a part): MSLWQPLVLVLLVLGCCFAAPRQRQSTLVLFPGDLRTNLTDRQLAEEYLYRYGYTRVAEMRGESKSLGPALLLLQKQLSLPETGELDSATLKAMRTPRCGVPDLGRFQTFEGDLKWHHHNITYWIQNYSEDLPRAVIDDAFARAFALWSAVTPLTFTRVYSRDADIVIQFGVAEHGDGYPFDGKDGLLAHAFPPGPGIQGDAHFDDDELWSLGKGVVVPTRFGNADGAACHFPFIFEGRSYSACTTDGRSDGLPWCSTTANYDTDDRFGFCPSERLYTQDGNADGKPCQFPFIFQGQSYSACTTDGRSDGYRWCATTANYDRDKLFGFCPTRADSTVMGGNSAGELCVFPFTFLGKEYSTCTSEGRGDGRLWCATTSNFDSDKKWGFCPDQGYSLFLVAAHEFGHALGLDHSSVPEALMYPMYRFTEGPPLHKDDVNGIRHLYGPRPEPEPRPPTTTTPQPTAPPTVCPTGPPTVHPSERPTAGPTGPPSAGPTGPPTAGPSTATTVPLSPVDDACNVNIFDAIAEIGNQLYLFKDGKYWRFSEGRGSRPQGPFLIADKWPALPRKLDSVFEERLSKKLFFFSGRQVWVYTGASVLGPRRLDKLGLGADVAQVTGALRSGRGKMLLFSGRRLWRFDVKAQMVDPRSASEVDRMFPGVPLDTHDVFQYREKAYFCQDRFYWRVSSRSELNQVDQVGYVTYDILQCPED
Summary of the method: (§2)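 Recombinant human MMP-2 or MMP-9 catalytic domain with fluorogenic quenched peptide Mca-Pro-Leu-Gly-Leu-Dpa-Ala-Arg-NH2. Cleavage releases Mca. Fluorescence read at excitation 324, emission 420, and the rate of emission change is taken as enzyme activity. IC50 values are means of three experiments.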

[5] = target: 72 kDa type IV collagenase (Homo sapiens, UniProt P08253); assay: Inhibition of human recombinant MMP2; summary of the method: as §2
Chain of 72 kDa type IV collagenase (P08253 whole entry): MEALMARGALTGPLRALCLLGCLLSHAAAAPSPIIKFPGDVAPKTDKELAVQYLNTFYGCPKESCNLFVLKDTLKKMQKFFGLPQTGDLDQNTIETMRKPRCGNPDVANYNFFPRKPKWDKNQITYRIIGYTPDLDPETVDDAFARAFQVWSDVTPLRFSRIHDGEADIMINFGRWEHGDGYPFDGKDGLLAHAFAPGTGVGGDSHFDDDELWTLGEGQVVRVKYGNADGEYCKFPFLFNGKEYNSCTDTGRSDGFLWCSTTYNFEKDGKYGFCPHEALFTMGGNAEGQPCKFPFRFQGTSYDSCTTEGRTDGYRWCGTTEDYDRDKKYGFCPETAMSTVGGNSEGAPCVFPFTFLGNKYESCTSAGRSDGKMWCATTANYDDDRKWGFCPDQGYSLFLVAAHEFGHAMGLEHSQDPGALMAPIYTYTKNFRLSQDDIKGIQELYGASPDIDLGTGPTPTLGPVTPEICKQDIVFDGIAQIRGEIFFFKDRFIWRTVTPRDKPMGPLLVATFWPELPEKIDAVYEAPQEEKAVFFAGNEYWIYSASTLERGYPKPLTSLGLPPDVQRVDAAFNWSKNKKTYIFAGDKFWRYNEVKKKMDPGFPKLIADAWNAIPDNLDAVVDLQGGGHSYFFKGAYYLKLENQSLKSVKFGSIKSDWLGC

RAW264.7 [6] = assay: Inhibition of TNFalpha production in mouse RAW264.7 cells at 10 uM after 24 hrs by ELISA; format: functional, cell-based; summary of the method: as §1

| Structure (SMILES) | IC50 (RAW264.7 [1]) | IC50 (RAW264.7 [2]) [µM] | IC50 [3] [µM] | IC50 [4] [µM] | IC50 [5] [µM] | IC50 (RAW264.7 [6]) |
| --- | --- | --- | --- | --- | --- | --- |
| O=C(CCc1cc2ccccc2oc1=O)NO | Not Active | 5.64 | 0.15 | 1.41 | 0.2 | – |
| C/C=C/C=C\C=C1\C=C(CCC(=O)NO)C(=O)OC1 | Not Active | 8.8 | 0.028 | 0.023 | 0.006 | – |
| Cc1ccc2oc(=O)c(CCC(=O)NO)cc2c1 | Not Active | 1.3 | 0.06 | 3.05 | 0.23 | – |
| O=C(CCc1cc2cc(Br)ccc2oc1=O)NO | Not Active | 13 | 0.84 | 24.5 | 0.86 | – |
| C=CCC(Cc1cc2cc(C)ccc2oc1=O)C(=O)NO (configuration not stated) | Not Active | 0.52 | 0.03 | – | – | – |
| Cc1ccc2oc(=O)c(CC(Cc3ccccc3)C(=O)NO)cc2c1 (configuration not stated) | Not Active | 0.54 | 0.005 | – | – | – |

Next, values leading:

| IC50 (RAW264.7 [1]) | IC50 (RAW264.7 [2]) [µM] | IC50 [3] [µM] | IC50 [4] [µM] | IC50 [5] [µM] | IC50 (RAW264.7 [6]) | Structure (SMILES) |
| --- | --- | --- | --- | --- | --- | --- |
| Not Active | 0.22 | 0.036 | – | – | – | COc1ccc2oc(=O)c(CC(C)C(=O)NO)cc2c1 (configuration not stated) |
| Not Active | 0.32 | 0.003 | > 10 | 1.04 | – | Cc1ccc2oc(=O)c(CC(C)C(=O)NO)cc2c1 (configuration not stated) |
| Not Active | 25.6 | 0.55 | 16.4 | 1.47 | – | O=C(CCc1cc2cc(Cl)ccc2oc1=O)NO |
| Not Active | 2.21 | 0.11 | 5.66 | 0.59 | – | COc1ccc2oc(=O)c(CCC(=O)NO)cc2c1 |
| Not Active | – | 12.4 | – | – | Not Active | CC(C)(C)c1ccc2oc(=O)c(CCC(=O)NO)cc2c1 |
